Experimental data from ChEMBL document CHEMBL4414643, “Pharmacokinetics of Phytocannabinoid Acids and Anticonvulsant Effect of Cannabidiolic Acid in a Mouse Model of Dravet Syndrome” (J Nat Prod, 2019).

How the values were obtained:
[1] = Ratio of drug level in anesthetized C57BL/6J mouse brain to plasma at 10 mg/kg, ip administered as single dose measured upto 240 mins by LC-MS/MS analysis; format: ADME, organism-based; conditions: read-out: BPR
Procedure, shortened: (§1)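 Male and female mice (C57BL/6J or C57BL/6J x 129 F1), postnatal days 21-28, single i.p. injection at 10 mL/kg in vegetable oil or ethanol–Tween 80–saline (1:1:18). Blood taken by cardiac puncture under isoflurane at time points 15–240 min. Plasma and PBS brain homogenate extracted with ice-cold acetonitrile, diazepam internal standard, quantified by LC-MS/MS. Mean concentrations per time point (n = 3-5); noncompartmental analysis.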

[2] = Cmax in anesthetized C57BL/6J mouse plasma at 10 mg/kg, ip administered as single dose measured upto 240 mins by LC-MS/MS analysis; format: ADME, organism-based; parameters: dose 10 mg/kg, route intraperitoneal; procedure, shortened: as §1
[3] = Cmax in anesthetized C57BL/6J mouse brain at 10 mg/kg, ip administered as single dose measured upto 240 mins by LC-MS/MS analysis; format: ADME, organism-based; parameters: dose 10 mg/kg, route intraperitoneal; conditions: in vivo, 4 h; procedure, shortened: as §1
[4] = Tmax in anesthetized C57BL/6J mouse plasma at 10 mg/kg, ip administered as single dose measured upto 240 mins by LC-MS/MS analysis; format: ADME, organism-based; procedure, shortened: as §1
[5] = Tmax in anesthetized C57BL/6J mouse brain at 10 mg/kg, ip administered as single dose measured upto 240 mins by LC-MS/MS analysis; format: ADME, organism-based; procedure, shortened: as §1
[6] = Half life in anesthetized C57BL/6J mouse plasma at 10 mg/kg, ip administered as single dose measured upto 240 mins by LC-MS/MS analysis; format: ADME, organism-based; procedure, shortened: as §1
[7] = Half life in anesthetized C57BL/6J mouse brain at 10 mg/kg, ip administered as single dose measured upto 240 mins by LC-MS/MS analysis; format: ADME, organism-based; procedure, shortened: as §1
[8] = AUC in anesthetized C57BL/6J mouse plasma at 10 mg/kg, ip administered as single dose measured upto 240 mins by LC-MS/MS analysis; format: ADME, organism-based; parameters: time < 4 hr, dose 10 mg/kg, route intraperitoneal; procedure, shortened: as §1
[9] = AUC in anesthetized C57BL/6J mouse brain at 10 mg/kg, ip administered as single dose measured upto 240 mins by LC-MS/MS analysis; format: ADME, organism-based; parameters: dose 10 mg/kg, time < 4 hr, route intraperitoneal; conditions: in vivo, 4 h; procedure, shortened: as §1
[10] = Dissociation constant, pKa of compound; format: physicochemical
[11] = Partition coefficient, log P of compound; format: physicochemical; conditions: octanol/water
[12] = Drug metabolism in plasma of anesthetized C57BL/6J mouse assessed as decrease in decarboxylation of parent compound at 10 mg/kg, ip by LC-MS/MS analysis; format: ADME, organism-based; conditions: in vivo
Procedure, shortened: (§2)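 Mice aged 21-28 days postnatal received one i.p. dose (10 mL/kg), and plasma and brain were sampled at 15–240 min. Decarboxylated neutral cannabinoids were measured by LC-MS/MS against known standards, alongside the parent acid.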

[13] = Drug metabolism in brain of anesthetized C57BL/6J mouse assessed as decrease in decarboxylation of parent compound at 10 mg/kg, ip by LC-MS/MS analysis; format: ADME, organism-based; conditions: in vivo; procedure, shortened: as §2
[14] = Cmax in anesthetized C57BL/6J mouse plasma at 5 mg/kg, ip administered as single dose measured upto 240 mins by LC-MS/MS analysis; format: ADME, organism-based; parameters: dose 5 mg/kg, route intraperitoneal; procedure, shortened: as §1
[15] = Cmax in anesthetized C57BL/6J mouse brain at 5 mg/kg, ip administered as single dose measured upto 240 mins by LC-MS/MS analysis; format: ADME, organism-based; parameters: dose 5 mg/kg, route intraperitoneal; conditions: C57BL/6J, brain, read-out: Cmax; procedure, shortened: as §1
[16] = Tmax in anesthetized C57BL/6J mouse plasma at 5 mg/kg, ip administered as single dose measured upto 240 mins by LC-MS/MS analysis; format: ADME, organism-based; procedure, shortened: as §1
[17] = Tmax in anesthetized C57BL/6J mouse brain at 5 mg/kg, ip administered as single dose measured upto 240 mins by LC-MS/MS analysis; format: ADME, organism-based; procedure, shortened: as §1
[18] = Half life in anesthetized C57BL/6J mouse plasma at 5 mg/kg, ip administered as single dose measured upto 240 mins by LC-MS/MS analysis; format: ADME, organism-based; procedure, shortened: as §1
[19] = Half life in anesthetized C57BL/6J mouse brain at 5 mg/kg, ip administered as single dose measured upto 240 mins by LC-MS/MS analysis; format: ADME, organism-based; procedure, shortened: as §1
[20] = AUC in anesthetized C57BL/6J mouse plasma at 5 mg/kg, ip administered as single dose measured upto 240 mins by LC-MS/MS analysis; format: ADME, organism-based; parameters: dose 5 mg/kg, time < 4 hr, route intraperitoneal; procedure, shortened: as §1
[21] = AUC in anesthetized C57BL/6J mouse brain at 5 mg/kg, ip administered as single dose measured upto 240 mins by LC-MS/MS analysis; format: ADME, organism-based; parameters: time < 4 hr, dose 5 mg/kg, route intraperitoneal; procedure, shortened: as §1
[22] = Ratio of drug level in anesthetized C57BL/6J mouse brain to plasma at 5 mg/kg, ip administered as single dose measured upto 240 mins by LC-MS/MS analysis; format: ADME, organism-based; conditions: read-out: BPR; procedure, shortened: as §1
[23] = Drug metabolism in plasma of anesthetized C57BL/6J mouse assessed as decrease in decarboxylation of parent compound at 5 mg/kg, ip by LC-MS/MS analysis; format: ADME, organism-based; conditions: in vivo; procedure, shortened: as §2
[24] = Drug metabolism in brain of anesthetized C57BL/6J mouse assessed as decrease in decarboxylation of parent compound at 5 mg/kg, ip by LC-MS/MS analysis; format: ADME, organism-based; conditions: in vivo; procedure, shortened: as §2
[25] = test system: Mus musculus; assay: Anticonvulsant activity against hyperthermia-induced seizure in ip administered Scn1aRX/+ mouse model of Dravet syndrome assessed as effective dose causing increase in generalized tonic-clonic seizure temperature threshold measured by RET-3 rectal probe; format: functional

Compound: CCCCCc1cc(O)c(C/C=C(\C)CCC=C(C)C)c(O)c1C(=O)O [CANNABIGEROLIC ACID]
- Kp at 4 h [1]: 0.02
- Cmax [2]: 63500 ng/mL
- Cmax [3]: 2.3 ng/mg
- Tmax [4]: 45 min
- Tmax [5]: 30 min
- half-life [6]: 62 min
- half-life [7]: 31 min
- AUC at 4 h [8]: 99300 ng·h/mL
- AUC [9]: 94 µg·min/g
- pKa [10]: 2.92
- logP [11]: 7.35
- Drug metabolism [12]: Metabolite_Notdetected
- Drug metabolism [13]: Metabolite_Notdetected

Compound: C=C(C)[C@@H]1CCC(C)=C[C@H]1c1c(O)cc(CCC)c(C(=O)O)c1O
- Cmax [14]: 21000 ng/mL
- Cmax [15]: 800 ng/mL
- Tmax [16]: 15 min
- Tmax [17]: 30 min
- half-life [18]: 49 min
- half-life [19]: 19 min
- AUC at 4 h [20]: 24800 ng·h/mL
- AUC at 4 h [21]: 550 ng·h/mL
- Kp at 4 h [22]: 0.02
- Drug metabolism [23]: Metabolite_Notdetected
- Drug metabolism [24]: Metabolite_Notdetected
- pKa [10]: 2.91
- logP [11]: 5.94

Compound: C=C(C)[C@@H]1CCC(C)=C[C@H]1c1c(O)cc(CCCCC)cc1O [CANNABIDIOL]
- ED [25]: 100 mg/kg
